From PubChem BioAssay
Hits are enriched below; roughly 2.8% of the tested compounds scored in any of these assays.
HCT116 bCat-KO: primary screen for growth suppressors in beta-catenin knockout HCT116 cells (colon tumor, human). HCT116 beta-catenin knockout viability, CellTiter-Glo, 60 h; stronger effect = lower value. viability, % at 10 µM. actives 1.5% (n = 140,000). AID 818, 2007;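 active = viability at or under a set limit, the compound median less 4 SD, cut at about 6% in these data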;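 note: 0% = Hyamine 1622 control at 20 µM and 100% = untreated cell control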
Yeast lifespan up: compounds extending yeast replicative lifespan, primary screen, S. cerevisiae, OD615; actives 0.68% (n = 130,000); inhibition of the nicotinamide effect, % at 10 µM; S. cerevisiae growth with nicotinamide; deaD strain in restrictive glucose medium; AID 775, 2007;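 active = inhibition above a set limit, placed 3 SD over the median of all compounds, cut at about 26% in these data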;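 note: 0% = nicotinamide-treated wells and 100% = cells grown without nicotinamide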
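System: Modified budding yeast, DeaD strain | Buffer or medium: Restrictive glucose medium | Also added: 1.5 mM nicotinamide | Doses: 10 µM single point, 0.25% DMSO | Schedule: 48 h compound exposure at 30 °C, humidified | Detection: Absorbance at 615 nm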
SDO1 yeast rescue: growth rescue of sdo1-depleted yeast, primary screen, S. cerevisiae, bone marrow failure model; S. cerevisiae sdo1-depleted JHY4D growth rescue, OD600 30 h; stronger effect = higher value; pdr5 snq2 efflux-pump mutant strain; actives 0.21% (n = 140,000); z-score at 10 µM;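 active = z-score above 3 at both the 24 hr and the 30 hr optical density reads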;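 note: z-score against mean and SD of all compound wells on the same plate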
BB579 growth dn: growth inhibitors of yeast BB579 in restrictive medium, primary screen, yeast lifespan-shortening project, S. cerevisiae; OD615, 48 h; inhibition, % at 10 µM; actives 0.51% (n = 140,000);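 active = inhibition above a set limit, 3 SD over the mean compound inhibition, cut at about 44% in these data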
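Assay system – yeast BB579 (DeaD) · Dosing – single compound dose of 10 µM, 0.25% DMSO final · Detection – OD615 turbidity measurement · Buffer or medium – CSMM-D restrictive synthetic medium containing dextrose (glucose) · Benchmarks – positive control amphotericin B 10 µg/mL · Incubation – 48 h exposure, 30 °C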
PTEN del growth: growth suppression of PTEN-null HCT116, primary screen, cell-based, CellTiter-Glo. HCT116 PTEN-null viability, 60 h; stronger effect = lower value. viability, % at 10 µM. actives 1.2% (n = 140,000);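 active = viability at or below a set limit, 4 SD under the median of all tested compounds, cut at about 3.7% in these data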;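 note: PTEN knockout HCT116 line with beta catenin targeted HCT116 as companion control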
An asterisk follows results filed as active; nt = not tested or not shown.

SMILES	HCT116 bCat-KO	Yeast lifespan up	SDO1 yeast rescue	BB579 growth dn	PTEN del growth
c1ccc2sc(Sc3ncnc4sccc34)nc2c1	4.2*	-3	0.77	-20	4
CC(C)Nc1nnc(Sc2ccc(Cl)cc2[N+](=O)[O-])s1	100	-4	-1.4	-20	103
Cc1ccc(OCCn2c(CCCO)nc3ccccc32)cc1	103	-12	-0.67	19	96
CCCCCCN1CC(C(=O)OCC)C(=O)C1=O (stereo not drawn)	89	50*	0.57	-4	90
Cc1cc(-c2n[nH]c(=S)n2/N=C/C(Cl)=C/c2ccccc2)n[nH]1	5.0*	-2	-0.92	-54	2.2*
Cc1cc2oc3c(c(=O)c2cc1C)C(c1cccc(Br)c1)N(Cc1ccco1)C3=O (stereo not drawn)	1.8*	11	-0.82	-38	1.4*
Nc1ccc(/C=C/C(=O)c2ccco2)cc1	69	-8	-0.32	-11	69
Cc1cccc(N=C2Sc3nc4c(C)c(C)ccc4cc3CN2CCN2CCOCC2)c1	59	-13	-1.8	99*	55
Cc1cc(N/N=C/c2c(O)ccc3ccccc23)nc(-c2ccccc2O)n1	2.9*	-4	-0.69	-10	4
CCOc1ccc(-c2cc(C(=O)NCC3CCCO3)c3ccccc3n2)cc1 (stereo not drawn)	66	-4	0.07	-8	71
C/C(N)=C(/C#N)C(=O)CSc1nc2ccccc2[nH]1	93	-6	-0.09	-7	100
Cc1ccc(N2NC(C)(c3cccs3)NC2=S)cc1 (stereo not drawn)	89	-10	-1.4	98*	88
c1ccc(C2CCC(N3CCNCC3)CC2)cc1 (stereo not drawn)	94	2	-0.53	-39	84
CC(C)CCn1c(=O)c(C(=O)N/N=C/c2cccc(F)c2)c(O)c2ccccc21	99	38*	-1.4	13	99
C=CCNC(=O)Nc1ccc(Cl)cn1	99	-4	1.7	-5	94
Cc1cc(C(=O)Cn2ncc(Cl)c(Cl)c2=O)c(C)n1CC(F)(F)F	0.5*	10	0.43	-16	0.8*
COc1ccc2[nH]c(O)c(N=O)c2c1	90	4	0.41	-24	95
Cn1c(=O)c2c(ncn2CC(=O)N2CCN(c3ccc(F)cc3)CC2)n(C)c1=O	86	2	-0.08	-17	96
Cc1nc([N+](=O)[O-])c(Sc2nc3ccccc3n2C)n1Cc1ccccc1	2.7*	9	-0.77	-39	1.8*
O=C(C1CCN(S(=O)(=O)c2cccc3cccnc23)CC1)N1CCN(C2CCCC2)CC1	99	-1	1.1	-30	91
CC(C)CC(=O)OCc1cn(-c2ccccc2)nn1	89	-25	-0.07	-10	98
COc1ccc(C(=O)Oc2c(CN3CCOCC3)cc(Cl)c3cccnc23)cc1	4.9*	0	-1.5	-23	3.1*
COc1ccc([C@H]2[C@H](C(=O)C(C)(C)C)N3N=Cc4ccccc4C3C23C(=O)OC(C)(C)OC3=O)cc1 (stereo partly drawn)	94	36*	-0.31	7	98
CCOc1ccc2nc(C)cc(Nc3ccc4c(c3)OCCO4)c2c1	0.7*	-12	0.14	-22	0.8*
CCOC(=O)N1CCN(C(=O)CSCC(=O)N=c2sc3ccccc3n2C)CC1	100	-21	-0.7	-28	100
SMILES	HCT116 bCat-KO	Yeast lifespan up	SDO1 yeast rescue	BB579 growth dn	PTEN del growth
CC(C)CC(C(=O)N1CCc2ccccc2C1)N1C(=O)c2ccccc2C1=O (stereo not drawn)	77	-7	0.35	-9	88
CCC(CC)C1=NN2C(=N)/C(=C\c3cc(C)n(-c4cccc(C)c4)c3C)C(=O)N=C2S1	98	4	-1	0	95
O=C(CN(CCc1ccccc1)C(=O)CNS(=O)(=O)c1ccc(F)cc1)NCC1CCCO1 (stereo not drawn)	91	-5	-0.23	-16	98
O=C1CC(NCCC2=CCCCC2)C(=O)N1c1cccc(Cl)c1Cl (stereo not drawn)	87	-18	0.05	-35	91
Cc1cccc(N=Cc2cc3c(cc2[N+](=O)[O-])OCO3)c1	100	28	1.2	-31	91
CCN(CC)c1ccc(NC(=O)c2ccccc2)cc1S(=O)(=O)Nc1ccccc1OC	70	-2	-0.79	-10	72
O=C(CSc1nc(Cc2ccccc2)nc2ccccc12)c1ccc2c(c1)OCCO2	70	-5	-1	-39	72
O=C1CC(c2ccc(F)cc2)CC(O)=C1C=NCCN1CCNCC1 (stereo not drawn)	99	nt	0.45	-31	97
O=C(N/N=C/c1cccc(F)c1)c1csc2c1CCCC2	76	-14	0.56	-52	72
COc1ccccc1N(CN1CCCC1=O)C(=O)c1c(F)cccc1F	98	103*	2.1	-22	95
Cc1ccc(-c2cc3cccc[n+]3cc2-c2ccc(C)cc2)cc1	3.2*	6	0.01	-17	6
CC1=C(C(=O)OC(C)C)C(c2cccs2)NC(=S)N1 (stereo not drawn)	91	-1	-0.13	-9	88
Nc1c(C(=O)NCc2ccc3c(c2)OCO3)c2nc3ccccc3nc2n1CCCN1CCOCC1	1.4*	-25	-2.3	-36	1.4*
CSc1cccc(NC(=O)C(C)NS(=O)(=O)c2ccc(F)cc2)c1 (stereo not drawn)	90	1	0.03	-25	92
Cc1ccc(Sc2cnn(-c3ccccc3)c(=O)c2Cl)cc1	54	31*	-0.49	-9	45
Cc1cc(C)c2c3c(sc2n1)C1(CCSCC1)C(C#N)=C(N)O3	77	nt	-1.2	-4	80
O=Cc1ccccc1OS(=O)(=O)c1ccccc1	100	49*	0.03	-24	98
CCSc1nc(N)nc(-c2cccs2)c1C#N	94	-18	-2.8	84*	93
CCn1ncc([N+](=O)[O-])c1C(=O)Nc1ccc(C(=O)N2CCCCC2)cc1	94	3	0.27	-30	88
CCn1nc(C)c(/C=N/NC(=S)Nc2ccc(Cl)cc2Cl)c1C	10	-5	-0.74	-33	3.8*
CCOc1cccc(C(=O)Nc2ccccc2N2CCN(C(=O)C(C)C)CC2)c1	68	-7	0.06	-49	68
CC1CCCCN1C(=S)Nc1ccc2nc3n(c(=O)c2c1)CCCCC3 (stereo not drawn)	80	56*	0.58	-52	90
O=C(Nc1ccc2oc(=O)ccc2c1)c1cccnc1Cl	87	-13	0.43	-26	100
CCC(C)NC(=O)C1CCN(S(=O)(=O)c2cccc3cccnc23)CC1 (stereo not drawn)	74	-7	1.2	49*	78
O=[N+]([O-])c1ccc(-c2cnc(SCc3ccccc3Cl)[nH]2)cc1	62	-25	-2.3	-16	53
C/C(=N\NC(=O)c1ccccc1)c1ccc(-n2ccnc2)cc1	86	0	0.84	-8	96
